ChEMBL document CHEMBL1155856, “Synthesis and anti-inflammatory activity of 2-(2-aroylaroxy)-4,6-dimethoxy pyrimidines” (Bioorg Med Chem Lett, 2008)
Activity calls are given as the source filed them. The rule behind the calls is not given here.

test system: Rattus norvegicus; test: Toxicity in albino rat assessed as ulcerogenic activity at 200 mg/kg, po after 5 hrs; format: organism-based; design: dose 200 mg/kg, route oral; conditions: in vivo
In short: (§1)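 Groups of 10 rats (200–230 g) fasted 24 h, then given an oral dose of test compound; controls undosed. Killed 5 h after dosing. Stomach and small intestine examined under microscope for hyperaemia, epithelial shedding, petechiae, frank haemorrhage, and erosion or discrete ulceration with or without perforation; scored as % of animals affected.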

Compound | Activity
COc1cc(OC)nc(Oc2ccc(C)cc2C(=O)c2ccc(Cl)cc2)n1 | 50%
COc1cc(OC)nc(Oc2ccc(F)cc2C(=O)c2ccc(C)cc2)n1 | 20%
COc1cc(OC)nc(Oc2ccc(F)cc2C(=O)c2ccc(Cl)cc2)n1 | 20%
COc1cc(OC)nc(Oc2ccc(Br)cc2C(=O)c2ccc(Cl)cc2)n1 | 10%
CCCCC1C(=O)N(c2ccccc2)N(c2ccccc2)C1=O [PHENYLBUTAZONE] | 60%
COc1cc(OC)nc(Oc2ccc(Cl)cc2C(=O)c2ccc(Cl)cc2)n1 | 20%
COc1cc(OC)nc(Oc2ccc(C)cc2C(=O)c2ccc(C)cc2)n1 | 30%
CC(=O)Oc1ccccc1C(=O)O [ASPIRIN] | 90%

test system: Rattus norvegicus; test: Toxicity in albino rat with hyperemia assessed as ulcerogenic activity at 200 mg/kg, po after 5 hrs; format: organism-based; design: dose 200 mg/kg, route oral; conditions: in vivo; in short: as §1

Compound | Activity
COc1cc(OC)nc(Oc2ccc(C)cc2C(=O)c2ccc(Cl)cc2)n1 | 40%
COc1cc(OC)nc(Oc2ccc(F)cc2C(=O)c2ccc(C)cc2)n1 | 90%
COc1cc(OC)nc(Oc2ccc(F)cc2C(=O)c2ccc(Cl)cc2)n1 | 60%
COc1cc(OC)nc(Oc2ccc(Br)cc2C(=O)c2ccc(Cl)cc2)n1 | 70%
CCCCC1C(=O)N(c2ccccc2)N(c2ccccc2)C1=O [PHENYLBUTAZONE] | 60%
COc1cc(OC)nc(Oc2ccc(Cl)cc2C(=O)c2ccc(Cl)cc2)n1 | 60%
COc1cc(OC)nc(Oc2ccc(C)cc2C(=O)c2ccc(C)cc2)n1 | 70%
CC(=O)Oc1ccccc1C(=O)O [ASPIRIN] | 60%

test system: Rattus norvegicus; test: Toxicity in albino rat with hyperemia assessed as ulcerogenic activity at 100 mg/kg, po after 5 hrs; format: organism-based; design: dose 100 mg/kg, route oral; conditions: in vivo; in short: as §1

Compound | Activity
COc1cc(OC)nc(Oc2ccc(C)cc2C(=O)c2ccc(Cl)cc2)n1 | 20%
COc1cc(OC)nc(Oc2ccc(F)cc2C(=O)c2ccc(C)cc2)n1 | 70%
COc1cc(OC)nc(Oc2ccc(F)cc2C(=O)c2ccc(Cl)cc2)n1 | 30%
COc1cc(OC)nc(Oc2ccc(Br)cc2C(=O)c2ccc(Cl)cc2)n1 | 50%
CCCCC1C(=O)N(c2ccccc2)N(c2ccccc2)C1=O [PHENYLBUTAZONE] | 30%
COc1cc(OC)nc(Oc2ccc(Cl)cc2C(=O)c2ccc(Cl)cc2)n1 | 40%
COc1cc(OC)nc(Oc2ccc(C)cc2C(=O)c2ccc(C)cc2)n1 | 50%
CC(=O)Oc1ccccc1C(=O)O [ASPIRIN] | 30%

test system: Rattus norvegicus; test: Antiinflammatory activity against carrageenan-induced acute paw edema in albino rat assessed as reduction of edema at 80 mg/kg, po after 3 hrs relative to control; format: functional; conditions: not given
In short: (§2)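 Groups of five rats (125–160 g) dosed with test compound; 30 min later 0.2 mL of 1% carrageenan in 0.9% NaCl injected subcutaneously into the plantar aponeurosis of the hind paw. Paw volume read by water plethysmometer at baseline and at 3 h. Mean increase compared with carrageenan-only control group (five rats); % inhibition = (1 − Gt/Gc) × 100.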

Compound | inhibition in vivo at 80 mg/kg
COc1cc(OC)nc(Oc2ccc(C)cc2C(=O)c2ccc(Cl)cc2)n1 | 45.5%
COc1cc(OC)nc(Oc2ccc(F)cc2C(=O)c2ccc(C)cc2)n1 | 58.2%
COc1cc(OC)nc(Oc2ccc(F)cc2C(=O)c2ccc(Cl)cc2)n1 | 88.6%
COc1cc(OC)nc(Oc2ccc(Br)cc2C(=O)c2ccc(Cl)cc2)n1 | 57.7%
CCCCC1C(=O)N(c2ccccc2)N(c2ccccc2)C1=O [PHENYLBUTAZONE] | 51.9%
COc1cc(OC)nc(Oc2ccc(Cl)cc2C(=O)c2ccc(Cl)cc2)n1 | 58.7%
COc1cc(OC)nc(Oc2ccc(C)cc2C(=O)c2ccc(C)cc2)n1 | 55.3%
CC(=O)Oc1ccccc1C(=O)O [ASPIRIN] | 61.4%

test system: Rattus norvegicus; test: Toxicity in albino rat with hyperemia assessed as ulcerogenic activity at 400 mg/kg, po after 5 hrs; format: organism-based; design: dose 400 mg/kg, route oral; conditions: in vivo; in short: as §1

Compound | Activity
COc1cc(OC)nc(Oc2ccc(C)cc2C(=O)c2ccc(Cl)cc2)n1 | 60%
COc1cc(OC)nc(Oc2ccc(F)cc2C(=O)c2ccc(C)cc2)n1 | 100%
COc1cc(OC)nc(Oc2ccc(F)cc2C(=O)c2ccc(Cl)cc2)n1 | 90%
COc1cc(OC)nc(Oc2ccc(Br)cc2C(=O)c2ccc(Cl)cc2)n1 | 90%
CCCCC1C(=O)N(c2ccccc2)N(c2ccccc2)C1=O [PHENYLBUTAZONE] | 90%
COc1cc(OC)nc(Oc2ccc(Cl)cc2C(=O)c2ccc(Cl)cc2)n1 | 100%
COc1cc(OC)nc(Oc2ccc(C)cc2C(=O)c2ccc(C)cc2)n1 | 100%
CC(=O)Oc1ccccc1C(=O)O [ASPIRIN] | 90%

test system: not listed separately; test: Toxicity in po dosed albino mouse; format: organism-based; conditions: in vivo, read-out: ALD50
In short: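 Albino mice (25–30 g), in groups of 10, were given test compound at several dose levels. Percent mortality in each group was recorded 24 h after dosing. The approximate 50% lethal dose (ALD50) was calculated by Smith's method.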

Compound | LD50
COc1cc(OC)nc(Oc2ccc(C)cc2C(=O)c2ccc(Cl)cc2)n1 | > 1000 mg/kg
COc1cc(OC)nc(Oc2ccc(F)cc2C(=O)c2ccc(C)cc2)n1 | > 1000 mg/kg
COc1cc(OC)nc(Oc2ccc(F)cc2C(=O)c2ccc(Cl)cc2)n1 | > 1000 mg/kg
COc1cc(OC)nc(Oc2ccc(Br)cc2C(=O)c2ccc(Cl)cc2)n1 | > 1000 mg/kg
COc1cc(OC)nc(Oc2ccc(Cl)cc2C(=O)c2ccc(Cl)cc2)n1 | > 1000 mg/kg
COc1cc(OC)nc(Oc2ccc(C)cc2C(=O)c2ccc(C)cc2)n1 | > 1000 mg/kg

test system: Rattus norvegicus; test: Antiinflammatory activity against carrageenan-induced acute paw edema in po dosed albino rat assessed as reduction of edema; format: functional; conditions: not given; in short: as §2

Compound | ED50
COc1cc(OC)nc(Oc2ccc(C)cc2C(=O)c2ccc(Cl)cc2)n1 | 77.5 mg/kg
COc1cc(OC)nc(Oc2ccc(F)cc2C(=O)c2ccc(C)cc2)n1 | 62.5 mg/kg
COc1cc(OC)nc(Oc2ccc(F)cc2C(=O)c2ccc(Cl)cc2)n1 | 51.2 mg/kg
COc1cc(OC)nc(Oc2ccc(Br)cc2C(=O)c2ccc(Cl)cc2)n1 | 77.2 mg/kg
COc1cc(OC)nc(Oc2ccc(Cl)cc2C(=O)c2ccc(Cl)cc2)n1 | 78.3 mg/kg
COc1cc(OC)nc(Oc2ccc(C)cc2C(=O)c2ccc(C)cc2)n1 | 60.2 mg/kg

organism: Oryctolagus cuniculus; test: Inhibition of rabbit distal colon cyclooxygenase at 10 uM; conditions: not given
In short: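 Microsomal fraction from rabbit distal colon mucosa, homogenized and washed in 0.1 M Tris pH 8.0, used fresh. Preincubated with test agent 10 min at 37 °C in Tris-HCl pH 8.0 with 2 mM reduced glutathione, 5 mM L-tryptophan and 1 µM hematin. Then 20 µM arachidonic acid with trace [1-14C]arachidonate added, 5 min at 37 °C. Stopped with cold ether/methanol/0.2 M citric acid. PGE2 separated by RP-HPLC and counted by scintillation; inhibition vs paired controls.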

Compound | Activity | inhibition
COc1cc(OC)nc(Oc2ccc(C)cc2C(=O)c2ccc(Cl)cc2)n1 | inactive | –
COc1cc(OC)nc(Oc2ccc(F)cc2C(=O)c2ccc(C)cc2)n1 | – | 40%
COc1cc(OC)nc(Oc2ccc(F)cc2C(=O)c2ccc(Cl)cc2)n1 | inactive | –
COc1cc(OC)nc(Oc2ccc(Br)cc2C(=O)c2ccc(Cl)cc2)n1 | – | 70%
CCCCC1C(=O)N(c2ccccc2)N(c2ccccc2)C1=O [PHENYLBUTAZONE] | – | 89%
COc1cc(OC)nc(Oc2ccc(Cl)cc2C(=O)c2ccc(Cl)cc2)n1 | – | 20%
COc1cc(OC)nc(Oc2ccc(C)cc2C(=O)c2ccc(C)cc2)n1 | – | 87%
CC(=O)Oc1ccccc1C(=O)O [ASPIRIN] | – | 99%

test system: Rattus norvegicus; test: Antiinflammatory activity against carrageenan-induced acute paw edema in albino rat assessed as reduction of edema at 20 mg/kg, po after 3 hrs relative to control; format: functional; conditions: not given; in short: as §2

Compound | inhibition in vivo at 20 mg/kg
COc1cc(OC)nc(Oc2ccc(C)cc2C(=O)c2ccc(Cl)cc2)n1 | 11.5%
COc1cc(OC)nc(Oc2ccc(F)cc2C(=O)c2ccc(C)cc2)n1 | 19.4%
COc1cc(OC)nc(Oc2ccc(F)cc2C(=O)c2ccc(Cl)cc2)n1 | 29.9%
COc1cc(OC)nc(Oc2ccc(Br)cc2C(=O)c2ccc(Cl)cc2)n1 | 13.7%
CCCCC1C(=O)N(c2ccccc2)N(c2ccccc2)C1=O [PHENYLBUTAZONE] | 29.6%
COc1cc(OC)nc(Oc2ccc(Cl)cc2C(=O)c2ccc(Cl)cc2)n1 | 13.4%
COc1cc(OC)nc(Oc2ccc(C)cc2C(=O)c2ccc(C)cc2)n1 | 20.2%
CC(=O)Oc1ccccc1C(=O)O [ASPIRIN] | 29.9%

test system: Rattus norvegicus; test: Toxicity in albino rat assessed as ulcerogenic activity at 400 mg/kg, po after 5 hrs; format: organism-based; design: dose 400 mg/kg, route oral; conditions: in vivo; in short: as §1

Compound | Activity
COc1cc(OC)nc(Oc2ccc(C)cc2C(=O)c2ccc(Cl)cc2)n1 | 80%
COc1cc(OC)nc(Oc2ccc(F)cc2C(=O)c2ccc(C)cc2)n1 | 40%
COc1cc(OC)nc(Oc2ccc(F)cc2C(=O)c2ccc(Cl)cc2)n1 | 12%
COc1cc(OC)nc(Oc2ccc(Br)cc2C(=O)c2ccc(Cl)cc2)n1 | 15%
CCCCC1C(=O)N(c2ccccc2)N(c2ccccc2)C1=O [PHENYLBUTAZONE] | 90%
COc1cc(OC)nc(Oc2ccc(Cl)cc2C(=O)c2ccc(Cl)cc2)n1 | 40%
COc1cc(OC)nc(Oc2ccc(C)cc2C(=O)c2ccc(C)cc2)n1 | 40%
CC(=O)Oc1ccccc1C(=O)O [ASPIRIN] | 90%

biological target: Phospholipase A2 (Rattus norvegicus) (UniProt P04055); test: Inhibition of rat PLA2 using [14C]oleate labeled autoclaved Escherichia coli at 10 ug; conditions: not given
In short: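 Enzyme amount set for 10–15% hydrolysis over 60 min at 37 °C. Stopped with 2.0 N HCl plus fatty-acid-free BSA, centrifuged at 20,000g for 5 min. Released [14C]oleic acid in the supernatant counted by liquid scintillation.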

Phospholipase A2 (Rattus norvegicus), sequence (P04055 whole entry): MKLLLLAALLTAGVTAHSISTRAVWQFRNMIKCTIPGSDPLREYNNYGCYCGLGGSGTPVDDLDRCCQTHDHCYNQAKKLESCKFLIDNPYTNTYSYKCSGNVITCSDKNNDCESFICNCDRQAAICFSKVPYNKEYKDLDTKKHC

Compound | inhibition
COc1cc(OC)nc(Oc2ccc(C)cc2C(=O)c2ccc(Cl)cc2)n1 | 80%
COc1cc(OC)nc(Oc2ccc(F)cc2C(=O)c2ccc(C)cc2)n1 | 20%
COc1cc(OC)nc(Oc2ccc(F)cc2C(=O)c2ccc(Cl)cc2)n1 | 60%
COc1cc(OC)nc(Oc2ccc(Br)cc2C(=O)c2ccc(Cl)cc2)n1 | 30%
CCCCC1C(=O)N(c2ccccc2)N(c2ccccc2)C1=O [PHENYLBUTAZONE] | 85%
COc1cc(OC)nc(Oc2ccc(Cl)cc2C(=O)c2ccc(Cl)cc2)n1 | 40%
COc1cc(OC)nc(Oc2ccc(C)cc2C(=O)c2ccc(C)cc2)n1 | 10%
CC(=O)Oc1ccccc1C(=O)O [ASPIRIN] | 90%

test system: Rattus norvegicus; test: Antiinflammatory activity against carrageenan-induced acute paw edema in albino rat assessed as reduction of edema at 40 mg/kg, po after 3 hrs relative to control; format: functional; conditions: not given; in short: as §2

Compound | inhibition in vivo at 40 mg/kg
COc1cc(OC)nc(Oc2ccc(C)cc2C(=O)c2ccc(Cl)cc2)n1 | 21.5%
COc1cc(OC)nc(Oc2ccc(F)cc2C(=O)c2ccc(C)cc2)n1 | 29.1%
COc1cc(OC)nc(Oc2ccc(F)cc2C(=O)c2ccc(Cl)cc2)n1 | 48.6%
COc1cc(OC)nc(Oc2ccc(Br)cc2C(=O)c2ccc(Cl)cc2)n1 | 33.2%
CCCCC1C(=O)N(c2ccccc2)N(c2ccccc2)C1=O [PHENYLBUTAZONE] | 34.1%
COc1cc(OC)nc(Oc2ccc(Cl)cc2C(=O)c2ccc(Cl)cc2)n1 | 29.5%
COc1cc(OC)nc(Oc2ccc(C)cc2C(=O)c2ccc(C)cc2)n1 | 45.8%
CC(=O)Oc1ccccc1C(=O)O [ASPIRIN] | 38.8%

test system: Rattus norvegicus; test: Toxicity in albino rat assessed as ulcerogenic activity at 100 mg/kg, po after 5 hrs; format: organism-based; design: dose 100 mg/kg, route oral; conditions: in vivo; in short: as §1

Compound | Activity
COc1cc(OC)nc(Oc2ccc(C)cc2C(=O)c2ccc(Cl)cc2)n1 | 40%
COc1cc(OC)nc(Oc2ccc(F)cc2C(=O)c2ccc(C)cc2)n1 | 10%
COc1cc(OC)nc(Oc2ccc(F)cc2C(=O)c2ccc(Cl)cc2)n1 | 10%
COc1cc(OC)nc(Oc2ccc(Br)cc2C(=O)c2ccc(Cl)cc2)n1 | 5%
CCCCC1C(=O)N(c2ccccc2)N(c2ccccc2)C1=O [PHENYLBUTAZONE] | 30%
COc1cc(OC)nc(Oc2ccc(Cl)cc2C(=O)c2ccc(Cl)cc2)n1 | 10%
COc1cc(OC)nc(Oc2ccc(C)cc2C(=O)c2ccc(C)cc2)n1 | 20%
CC(=O)Oc1ccccc1C(=O)O [ASPIRIN] | 80%
